# Data reported in ChEMBL document CHEMBL4715714, “Design, synthesis and biological evaluation of thiosemicarbazones, hydrazinobenzothiazoles and arylhydrazones as anticancer agents with a potential to overcome multidrug resistance” (Eur J Med Chem, 2016).
# The source made the active and inactive calls. The rule behind the calls is not given here.
# Experiments:
# [1] = test system: MES-SA; test: Cytotoxicity against human MES-SA cells assessed as inhibition of cell proliferation incubated for 72 hrs by MTT assay; type: functional, cell-based
# Method in brief: (§1)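 Cells were seeded (10000/well for A2780, 5000/well for MES-SA/Dx5 and KB-3-1/V1) and left to attach 12 h, then exposed to compound for 72 h. Medium was removed, and MTT (0.83 mg/mL) was added for 1 h at 37 °C. Cells were lysed in DMSO and absorbance read at 540 nm. Signal was corrected for unstained lysate background, normalized to untreated cells, and IC50 taken from a sigmoidal dose-response fit.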
# [2] = test system: MES-SA; test: Cytotoxicity against human MES-SA cells assessed as inhibition of cell proliferation at <50 uM incubated for 72 hrs by MTT assay; type: functional, cell-based; details: dose microM <50, time 72.0 hrs; method in brief: as §1
# [3] = test system: MES-SA/Dx5; test: Cytotoxicity against human MES-SA/DX5 cells assessed as inhibition of cell proliferation at <50 uM incubated for 72 hrs by MTT assay; type: functional, cell-based; details: dose microM <50, time 72.0 hrs; method in brief: as §1
# [4] = test system: MES-SA/Dx5; test: Cytotoxicity against human MES-SA/DX5 cells assessed as inhibition of cell proliferation incubated for 72 hrs by MTT assay; type: functional, cell-based; details: for IC50: MES-SA/Dx5, 72 h; method in brief: as §1
# [5] = test system: MES-SA/Dx5; test: Reduction in P-gp expression in human MES-SA/DX5 cells at IC20 concentration incubated for 5 days by calcein-AM staining based flow cytometric analysis; type: functional, cell-based; details: time 5.0 day
# Method in brief: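 MES-SA/Dx5 cells were grown 5 days with compound at IC20 values calculated from viability assays, then recovered in drug-free medium refreshed every fifth day. At 80% confluency, cells were stained with Calcein AM with or without verapamil, with TO-PRO-3 excluding dead cells, and analysed by flow cytometry for the P-gp-negative fraction.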
# [6] = test system: KB-V1; test: Cytotoxicity against human KB-V1 cells assessed as inhibition of cell proliferation incubated for 72 hrs by MTT assay; type: functional, cell-based; details: for IC50: KB-V1, 72 h; method in brief: as §1
# [7] = test system: A2780 ADR; test: Cytotoxicity against human A2780adr cells assessed as inhibition of cell proliferation incubated for 72 hrs in presence of efflux pump inhibitor, Tariquidar by MTT assay; type: functional, cell-based
# [8] = Selectivity ratio of IC50 for human MES-SA cells to IC50 for human MES-SA/DX5 cells incubated for 72 hrs by MTT assay; type: functional
# Method in brief: (§2)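 The selectivity ratio is the IC50 in P-gp-negative parental cells divided by the IC50 in the P-gp-positive resistant partner.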
# [9] = Selectivity ratio of IC50 for human MES-SA cells transfected with mCherry to IC50 for human MES-SA/DX5 cells transfected with mCherry incubated for 72 hrs by fluorescent assay; type: functional
# [10] = test system: KB 3-1; test: Cytotoxicity against human KB-3-1 cells assessed as inhibition of cell proliferation incubated for 72 hrs by MTT assay; type: functional, cell-based; details: for IC50: KB 3-1, 72 h; method in brief: as §1
# [11] = test system: MES-SA/Dx5; test: Cytotoxicity against human MES-SA/DX5 cells transfected with mCherry fluorescent protein assessed as inhibition of cell proliferation incubated for 72 hrs by fluorescent assay; type: functional, cell-based; details: Homo sapiens, MES-SA/Dx5, 72 h; read-out: IC50
# Method in brief: (§3)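 MES-SA and MES-SA/Dx5 cells were made to stably express mCherry by lentiviral transduction. Cells were seeded at 5000 (96-well) or 2500 (384-well) per well, allowed to attach 24 h, then treated with compound dilutions for 72 h. Viability was read as fluorescence, excitation 585 nm, emission 610 nm.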
# [12] = test system: MES-SA/Dx5; test: Cytotoxicity against human MES-SA/DX5 cells incubated for 72 hrs in presence of efflux pump inhibitor, Tariquidar by MTT assay; type: functional, cell-based
# Method in brief: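 Run as the 72 h MTT viability readout (12 h attachment, MTT 0.83 mg/mL for 1 h, DMSO lysis, A540), with the P-gp inhibitor Tariquidar at 1 µM co-present. IC50 came from sigmoidal fits of 2 to 4 independent experiments.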
# [13] = test system: MES-SA/Dx5; test: Cytotoxicity against human MES-SA/DX5 cells transfected with mCherry fluorescent protein incubated for 72 hrs in presence of efflux pump inhibitor, Tariquidar by fluorescence assay; type: functional, cell-based
# Method in brief: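 The mCherry-expressing cells (lentiviral) were seeded at 5000 or 2500 per well, attached for 24 h, and exposed 72 h to compounds with Tariquidar coadministered. Live-cell signal was fluorescence at 585 nm excitation and 610 nm emission.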
# [14] = test system: MES-SA/Dx5; test: Reduction in P-gp expression in human MES-SA/DX5 cells measured after 5 rounds of treatment by DAPI staining based immunocytochemistry analysis; type: functional, cell-based
# Method in brief: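 Treated cells were plated in chamber slides, fixed after 1 day in 4% paraformaldehyde for 15 min, and blocked 1 h (BSA, fish gelatin, goat serum, Triton X-100). They were stained with anti-P-gp MRK16 (1:500, 1 h), then PE goat anti-mouse IgG (1:250, 1 h), with DAPI 1 µM for 10 min. Imaging used fluorescence and confocal microscopy.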
# [15] = Selectivity ratio of IC50 for human A2780 cells to IC50 for human A2780adr cells incubated for 72 hrs by MTT assay; type: functional; method in brief: as §2
# [16] = Cytotoxicity against human A2780adr cells assessed as inhibition of cell proliferation incubated for 72 hrs by MTT assay; type: functional, cell-based; details: A2780 ADR; method in brief: as §1
# [17] = test system: A2780; test: Cytotoxicity against human A2780 cells assessed as inhibition of cell proliferation incubated for 72 hrs by MTT assay; type: functional, cell-based; details: A2780, 72 h; method in brief: as §1
# [18] = test system: MES-SA; test: Cytotoxicity against human MES-SA cells transfected with mCherry fluorescent protein assessed as inhibition of cell proliferation incubated for 72 hrs by fluorescent assay; type: functional, cell-based; details: Homo sapiens, MES-SA, 72 h; read-out: IC50; method in brief: as §3
# [19] = Selectivity ratio of IC50 for human KB-3-1 cells to IC50 for human KB-V1 cells incubated for 72 hrs by MTT assay; type: functional; method in brief: as §2
# [20] = test system: KB-V1; test: Cytotoxicity against human KB-V1 cells assessed as inhibition of cell proliferation incubated for 72 hrs in presence of efflux pump inhibitor, Tariquidar by MTT assay; type: functional, cell-based
# [21] = test system: MES-SA/Dx5; test: Cytotoxicity against human MES-SA/DX5 cells assessed as inhibition of cell proliferation at >=50 uM incubated for 72 hrs by MTT assay; type: functional, cell-based; details: dose microM >=50, time 72.0 hrs; method in brief: as §1
# [22] = test system: KB 3-1; test: Cytotoxicity against human KB-3-1 cells assessed as inhibition of cell proliferation at >=50 uM incubated for 72 hrs by MTT assay; type: functional, cell-based; details: dose microM >=50, time 72.0 hrs; method in brief: as §1
# [23] = test system: MES-SA; test: Cytotoxicity against human MES-SA cells assessed as inhibition of cell proliferation at >=50 uM incubated for 72 hrs by MTT assay; type: functional, cell-based; details: dose microM >=50, time 72.0 hrs; method in brief: as §1
# [24] = test system: KB-V1; test: Cytotoxicity against human KB-V1 cells assessed as inhibition of cell proliferation at >=50 uM incubated for 72 hrs by MTT assay; type: functional, cell-based; details: dose microM >=50, time 72.0 hrs; method in brief: as §1
smiles,measurement,setting,value
COc1ccc(NC(=S)NNC(=S)Nc2ccc(OC)cc2)cc1,pIC50,[1],inactive
same,Activity,[2],inactive
same,Activity,[3],inactive
same,pIC50,[4],inactive
O=C1Nc2ccccc2/C1=N/NC(=S)Nc1ccc([N+](=O)[O-])cc1,inhibition,[5],Active
same,IC50,[1]; read-out: IC50,9.17 µM
same,IC50,[1]; read-out: pIC50 (converted),8.51 µM
same,IC50,[6]; read-out: IC50,4.58 µM
same,IC50,[6]; read-out: pIC50 (converted),4.47 µM
same,Activity,[7],inactive
same,Ratio IC50,[8],1.77
same,Ratio IC50,[9],3.55
same,IC50,[10]; read-out: IC50,8.2 µM
same,IC50,[10]; read-out: pIC50 (converted),7.76 µM
same,IC50,[11],7.55 µM
same,Activity,[12],inactive
same,Activity,[13],inactive
same,inhibition,[14],Active
same,Ratio IC50,[15],2.98
same,IC50,[16]; read-out: IC50,8.78 µM
same,IC50,[16]; read-out: pIC50 (converted),8.91 µM
same,IC50,[17]; read-out: IC50,25.7 µM
same,IC50,[17]; read-out: pIC50 (converted),24.5 µM
same,IC50,[18],15.8 µM
same,Ratio IC50,[19],1.82
same,IC50,[4]; read-out: IC50,4.74 µM
same,IC50,[4]; read-out: pIC50 (converted),4.68 µM
same,Activity,[20],inactive
COc1ccc(NC(=S)NNc2nc3ccccc3s2)cc1,pIC50,[1],inactive
same,Activity,[21],inactive
same,pIC50,[6],inactive
same,pIC50,[10],inactive
same,Activity,[22],inactive
same,Activity,[23],inactive
same,pIC50,[4],inactive
same,Activity,[24],inactive
